The text below walks through data of PubChem BioAssay AID588828 (Broad Institute, 2011).

SMILES strings stand for the structures. Active and inactive are the calls of the source.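 The calls were made as follows: active = compounds cutting labeled HDL uptake fluorescence whose fitted AC50 is within ten times their top tested dose; inconclusive = flat fit with 30 to 70% inhibition, or poor fit; inactive = the rest.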 Bounds are passed on as bounds.

This experiment concerns the target Scavenger receptor class B member 1 (Mus musculus) (UniProt Q61009). As to the kind of experiment: mSR-BI lipid transfer inhibition in CHO cells – ldlA[mSR-BI] CHO cells, fluorescence, dry powder, set 6, dose response (AID 588828). As to conditions: DiI-HDL uptake fluorescence, 3 h; for activity change, negative = inhibition: at 35 µM (top of the series). Put shortly:
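System: CHO ldlA cells overexpressing mSR-BI scavenger receptor. Reagent: DiI-HDL, 10 µg/mL. Dosing: compound concentration series. Times: overnight cell attachment, then 3 h compound and DiI-HDL exposure at 37 °C. Signal: fluorescence, bottom read, excitation 550 nm, emission 595 nm.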

Scavenger receptor class B member 1 (Mus musculus), sequence (Q61009 whole entry, looked up): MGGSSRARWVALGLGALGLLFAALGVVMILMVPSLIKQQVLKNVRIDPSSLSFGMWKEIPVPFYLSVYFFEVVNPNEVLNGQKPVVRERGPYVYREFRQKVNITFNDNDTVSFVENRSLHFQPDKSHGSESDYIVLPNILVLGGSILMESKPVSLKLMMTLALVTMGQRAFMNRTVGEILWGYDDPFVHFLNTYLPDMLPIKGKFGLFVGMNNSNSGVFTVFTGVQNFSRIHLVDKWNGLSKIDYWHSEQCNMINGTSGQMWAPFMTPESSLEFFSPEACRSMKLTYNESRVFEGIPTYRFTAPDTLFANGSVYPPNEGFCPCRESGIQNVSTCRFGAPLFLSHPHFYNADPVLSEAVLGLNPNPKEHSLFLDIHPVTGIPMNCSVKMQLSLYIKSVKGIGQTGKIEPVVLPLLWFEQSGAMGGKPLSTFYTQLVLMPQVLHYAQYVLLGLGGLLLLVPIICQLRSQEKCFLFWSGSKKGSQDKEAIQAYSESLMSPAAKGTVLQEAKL

For the compound `C[C@@H]1CN([C@@H](C)CO)C(=O)Cc2cc(NC(=O)Nc3ccc(C(F)(F)F)cc3)ccc2O[C@@H]1CN(C)S(=O)(=O)c1ccc(Cl)cc1`, the AC50 was > 22000 nM (inactive).

Take `COc1ccc(-c2cc(CC(=O)N(C3CCCCC3)C(C)C(=O)NC3CCCC3)no2)cc1OC` (stereo unspecified): the AC50 was 3.19 nM.

Take `COc1c(NC(=O)C(=O)c2ccc(OCCN3CCOCC3)c3ccccc23)cc(C(C)(C)C)cc1NS(C)(=O)=O`: the “activity change, negative = inhibition” value is “inactive”.

Regarding `CCC(=O)N1CC(C)(C)c2cc(-c3csc(NC(=O)c4cc(OC)cc(OC)c4)n3)ccc21`, the AC50 was 14.2 nM.

Regarding `CCCCCCC1CCC/C1=N\NC(N)=S` (stereo unspecified), the half-maximal activity concentration (AC50) was 18.7 nM.

As to `COCC(=O)N1CCc2cc(-c3csc(NC(=O)c4cc(OC)cc(OC)c4)n3)ccc21`, the AC50 is 3.66 nM.

On to `CC(C)(Sc1cc(C(C)(C)C)c(O)c(C(C)(C)C)c1)Sc1cc(C(C)(C)C)c(O)c(C(C)(C)C)c1`, for which the “activity change, negative = inhibition” value was “inactive”.

Regarding `C[C@@H]1CN([C@H](C)CO)C(=O)c2cc(NC(=O)Cc3cn(C)c4ccccc34)ccc2O[C@H]1CN(C)S(=O)(=O)c1ccc(Cl)cc1`, the half-maximal activity concentration (AC50) is 43.8 nM.

Take `COc1cc(OC)cc(C(=O)Nc2nc(-c3ccc4c(c3)CCN4C(=O)OC(C)(C)C)cs2)c1`: the concentration at half-maximal activity (AC50) is 6.89 nM.

With `CCC(=O)N1CCc2cc(-c3csc(NC(=O)c4ccc(F)c(OC)c4)n3)ccc21`, the AC50 is 287 nM.

Take `Cc1ccc2oc(-c3cccc(NC(=O)c4cc(-n5cnnc5)ccc4Cl)c3)nc2c1`: the AC50 was 568 nM.

Take `C[C@H](C(=O)NC1CCCC1)N(C(=O)Cn1nnc(-c2ccc3c(c2)OCO3)n1)C1CCCCC1`: the concentration at half-maximal activity (AC50) was 1.22 nM.

With `CC(=O)N1CCc2cc(-c3nc(NC(=O)c4cccc(OC(F)(F)F)c4)sc3C)ccc21`, the AC50 is 614 nM.

`CCC(=O)N1CCc2cc(-c3csc(NC(=O)c4cccc(OC)c4)n3)ccc21`: the AC50 was 92.6 nM.

For `CCNC(=O)N1CCc2cc(-c3csc(NC(=O)c4cc(OC)cc(OC)c4)n3)ccc21`, the AC50 was 0.927 nM.

As to `COc1cc(OC)cc(C(=O)Nc2nc(-c3ccc4c(c3)CCN4C(=O)CN(C)C)cs2)c1`, the half-maximal activity concentration (AC50) is 6.3 nM.

For orientation: AC50 means the midpoint of the concentration-response curve, whichever way the signal moves.
